Source: PMC5653211 (Journal of medicinal chemistry, 2017)

How the values were obtained:
α7 nAChR [1] = biological target: T1, α7 nAChR (Homo sapiens, UniProt P36544); format: cell-based; details: for Response when applied alone, of the control ACh response: concentrations of Figure 4, 60 µM ACh control; for α7 activation / partial agonism: compound applied alone
Summary of the method: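 Two-electrode voltage clamp on Xenopus laevis oocytes expressing human α7 nAChR. Test compound applied alone at 10, 30, 100, 300 µM and 1 mM; one comparator was tested only up to 300 µM. Response taken as net charge normalized to 60 µM ACh applied alone.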

α7 nAChR [2] = biological target: T1, α7 nAChR; experiment: PAM-potentiated α7 responses, co-application with 10 µM 1; format: cell-based; details: for Potentiation by 1: co-applied with 10 µM 1
Summary of the method: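 Human α7 nAChR in Xenopus laevis oocytes, two-electrode voltage clamp. Test compound at 10, 30 or 100 µM co-applied with 10 µM positive allosteric modulator. Net charge normalized to 60 µM ACh controls in the same cells; at least four cells (± S.E.M.). Desensitization: 60 µM ACh responses recorded before and after test compound application, 210 s traces, averaged over 8 cells and normalized to pre-application ACh controls.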

α7 nAChR [3] = biological target: T1, α7 nAChR; experiment: Inhibition of α7 ACh-evoked responses, co-application with 60 µM ACh; format: cell-based; details: range 0.3–100 µM; co-applied with 60 µM ACh
Summary of the method: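 Xenopus laevis oocytes expressing human α7 nAChR, two-electrode voltage clamp. Test compound co-applied with 60 µM ACh at 0.3, 1, 3, 10, 30, 100 […] µM. Net charge normalized to responses to 60 µM ACh applied alone. Each point is the mean of at least four cells (± S.E.M.); IC50 values come from the inhibition concentration-response curve.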

[4] = biological target: human heteromeric nicotinic receptor α4β2 (Homo sapiens, UniProt P17787+P43681); format: cell-based
muscle type human nAChR = muscle type human nAChR (Homo sapiens, UniProt P02708+Q07001); experiment: Activation and ACh competition at muscle type nAChR, oocyte voltage clamp; format: cell-based
[5] = biological target: ganglionic α3β4 human nAChR (Homo sapiens, UniProt P30926+P32297); experiment: Activation and ACh competition at ganglionic α3β4 nAChR, oocyte voltage clamp; format: cell-based
[6] = Hydrolytic stability in water and Ringer's buffer by 1H-NMR; format: physicochemical; details: water, room temperature (~ 25 °C), 3 h, 19 h and up to 60 days

## CC[N+]1(CC)CCN(c2ccccc2)CC1 [compound 4, N,N-diethyl-N’-phenylpiperazine, reference compound]
α7 nAChR [1]
  Response when applied alone, of the control ACh response: less than 10%
α7 nAChR [2]; at 10, 30, and 100 µM + 10 µM 1
  Potentiated responses relative to the corresponding ones for 7: half or less
α7 nAChR [2]
  Potentiation by 1: modest potentiation

## CCN1CCN(c2ccccc2)CC1 [compound 5, N-phenyl N’-ethyl piperazine]
α7 nAChR [1]
  α7 activation / partial agonism: no activation
  Response when applied alone, of the control ACh response: less than 10%
α7 nAChR [3]
  Inhibition of α7 ACh responses: lacked the ability to inhibit
α7 nAChR [2]
  Potentiation by 1: failed to show significant potentiated responses

## CC[S+]1CCN(c2ccccc2)CC1.O=S(=O)([O-])C(F)(F)F [compound 7, 1-ethyl-4-phenylthiomorpholin-1-ium trifluoromethane sulfonate]
α7 nAChR [1]
  α7 activation / partial agonism: virtually no activation
  Response when applied alone, of the control ACh response: less than 10%
α7 nAChR [2]
  PAM response enhancement compared to the parent compound 4: 4 fold
α7 nAChR [2]; 100 µM 7 for 30s, then 10 µM PNU120596, subsequent 60 µM ACh response
  Reversibility of desensitization: readily reversible
α7 nAChR [2]; coapplication with 10 µM 1
  Potentiated response relative to the response to compound applied alone: 2–3 orders of magnitude
α7 nAChR [2]; coapplication with 10 µM 1, over 10-100 µM compound
  Response compared to the control ACh response: 3 to 25 fold
[4]
  Agonism: failed to show agonism
Muscle type human nAChR; 30 µM compound
  Activation: failed to produce measureable activation
Muscle type human nAChR; co-application with 30 µM ACh
  Antagonism: weak antagonism
[5]; 30 µM compound
  Activation: failed to produce measureable activation
[5]; co-application with 100 µM ACh
  Antagonism: weak antagonism
[6]
  Hydrolytic stability, 1H-NMR spectra vs time zero: no differences in the spectra
